Experimental data as given in PubChem BioAssay.
Records with an inconclusive call do not appear.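 The calls were made as follows, unless noted: active = viability increase at or above a cutoff of the median across tested compounds plus 3 SD (cut at about 8.5% in these data, passing the limit was not always enough); inconclusive = some gains above the cutoff, reason not given; inactive = the rest.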

Legend:
[1] = S. cerevisiae growth inhibition in permissive medium (OD615), pilot counter-assay for S. cerevisiae lifespan shortening project, permissive growth control (AID 705;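 active = growth inhibition above 25% in both replicates, a cutoff set 3 SD above the mean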); conditions: OD615, 24 h, at 10 µM, stronger effect = higher value
Method in brief: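 assay system = Saccharomyces cerevisiae strain carrying genetically modified DeaD replicative-lifespan system | medium = SC raffinose/galactose permissive medium | dosing = 10 µM single dose, 0.25% DMSO | schedule = 24 h compound exposure at 30 °C after 4 h pre-growth | measured by = OD at 615 nm | read-out basis = growth inhibition from lowered OD615 after 24 h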

[2] = S. cerevisiae growth inhibition in restrictive medium, OD615, pilot screen, restrictive growth control, yeast lifespan reduction project (AID 706;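 active = growth inhibition above a set limit, 3 SD over mean compound inhibition, in both replicates, cut at about 43% in these data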;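 also: modified DeaD lifespan yeast strain shifted to restrictive glucose medium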); conditions: OD615, 48 h, at 10 µM, stronger effect = higher value
Method in brief: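 Buffer or medium: CSMM-D glucose medium. Material: genetically modified Saccharomyces cerevisiae, DeaD replicative lifespan assay strain. Times: 48 h compound exposure at 30 °C. Measured by: optical density at 615 nm.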

[3] = doxorubicin toxicity protection in MRP-1 cells – H69AR cells, CellTiter-Glo, duplicate, MRP-1 activator project, pilot screen (AID 807); conditions: H69AR viability with doxorubicin, CellTiter-Glo luminescence; at 10 µM; stronger effect = higher value;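 also: compound pretreatment 18-22 h then 72 h combined with doxorubicin; 0% = doxorubicin alone and 100% = vehicle without doxorubicin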
[4] = viability of HCT116 without oncogenic beta-catenin – human colon tumor cells, pilot screen (AID 823;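 active = cell viability at or below a set limit in both duplicate runs, the limit being the all-compound median minus 4 SD, cut at about 23% in these data, passing the limit was not always enough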;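 also: 0% = wells killed by 20 µM Hyamine and 100% = untreated DMSO cell wells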); conditions: HCT116 beta-catenin knockout viability, CellTiter-Glo, 60 h; at 10 µM; stronger effect = lower value
[5] = viability of PTEN-null HCT116 cells – cell-based, HCT116 clonal line, CellTiter-Glo, pilot screen (AID 824;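 active = viability at or below 27.92% in each of two runs, the all-compound median minus 4 SD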;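 also: 0% = 20 µM Hyamine control and 100% = vehicle cell control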); conditions: HCT116 PTEN-deleted viability, 60 h, at 10 µM, stronger effect = lower value
[6] = RAM pathway blockade in budding yeast – dse1pr::URA3 reporter, 5-FOA selection, pilot screen (AID 869;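 active = inhibition over a set limit, the all-compound mean plus 3 SD, in both replicate runs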;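 also: 0% = DMSO wells with no growth and 100% = 10 µM 1-NA-PP1 with full growth; RAM network block rescues cells from 5-FOA so hits raise OD615 growth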); conditions: S. cerevisiae dse1pr::URA3 5-FOA growth, OD615, 2 d; at 10 µM; stronger effect = higher value; strain carries analog-sensitive mutant Cbk1 kinase
[7] = RAM signaling pathway blockade in yeast – S. cerevisiae, Pdr1DBD-CYC8 efflux-inhibited sensitized strain, primary screen (AID 1298;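 active = RAM network inhibition above 8.4% in each of two replicates, 3 SD over the compound average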;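 also: 0% = DMSO untreated cells without growth and 100% = 10 µM 1-NA-PP1 full growth; higher means more yeast growth rescued from 5-FOA killing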); conditions: S. cerevisiae cbk1-as DSE1-URA3 strain, 5-FOA growth OD615, 2 d; at 50 µM; stronger effect = higher value

CC(=O)C1=C(O)C(=O)N(c2nnn(C)n2)C1c1cccs1 (configuration not stated)
inactive: growth inhibition [1] -9.56% | growth inhibition [2] -6.22% | viability increase [3] -1.76% | viability [4] 107% | viability [5] 95.8% | inhibition [6] 2.02% | RAM network inhibition [7] 0.72%

C=C(C)Cn1c(C2CC(=O)N(c3ccccc3F)C2)nc2ccccc21 (configuration not stated)
inactive: growth inhibition [1] -9.62% | growth inhibition [2] -5.32% | viability increase [3] -2.5% | viability [4] 100% | viability [5] 105% | inhibition [6] 0.42% | RAM network inhibition [7] 1.56%

COc1ccc(Cc2nnc(SC)[nH]c2=O)cc1OC
inactive: growth inhibition [1] 0.615% | growth inhibition [2] -16.6% | viability increase [3] -1.67% | viability [4] 101% | viability [5] 99.4% | inhibition [6] 0.225% | RAM network inhibition [7] 1.41%

COCCNC(=O)CN(c1ccc(C)cc1)S(=O)(=O)c1ccc(SC)cc1
inactive: growth inhibition [1] -10.6% | growth inhibition [2] -12.2% | viability increase [3] -0.9% | viability [4] 96.2% | viability [5] 84.2% | inhibition [6] 0.71% | RAM network inhibition [7] 5.17%

COCCCN(C(=O)Nc1ccccc1)C(C)c1ccncc1 (configuration not stated)
inactive: growth inhibition [1] 2.64% | growth inhibition [2] -0.975% | viability increase [3] -1.88% | viability [4] 101% | viability [5] 94.3% | inhibition [6] 1.18% | RAM network inhibition [7] 3.28%

Cc1cccc(OCC(=O)NCc2ccncc2)c1C
inactive: growth inhibition [1] -7.54% | growth inhibition [2] -7.64% | viability increase [3] -1.63% | viability [4] 99.4% | viability [5] 104% | inhibition [6] 0.525% | RAM network inhibition [7] 4.22%

COc1ccc(S(=O)(=O)N(CCc2ccccc2)CC(=O)O)cc1OC
inactive: growth inhibition [1] -1.68% | growth inhibition [2] 10.5% | viability increase [3] 0.57% | viability [4] 97.6% | viability [5] 102% | inhibition [6] 1.35% | RAM network inhibition [7] 1.09%

N#CC1=C2SCN(Cc3ccccc3)CN2C(=O)CC1c1cccs1 (configuration not stated)
inactive: growth inhibition [1] 9.16% | growth inhibition [2] 30.2% | viability increase [3] -2.91% | viability [4] 94.3% | viability [5] 86% | inhibition [6] 0.535% | RAM network inhibition [7] 4.04%

N#CCCN1CCN(S(=O)(=O)c2ccc(S(=O)(=O)N3CCOCC3)cc2)CC1
inactive: growth inhibition [1] -6.47% | growth inhibition [2] 4.95% | viability increase [3] 0.97% | viability [4] 95.2% | viability [5] 98.8% | inhibition [6] -0.88% | RAM network inhibition [7] -2.16%

CCCCn1c(CNC(=O)CC)nc2ccccc21
inactive: growth inhibition [1] -4.54% | growth inhibition [2] -9.44% | viability increase [3] -2.1% | viability [4] 103% | viability [5] 102% | inhibition [6] 0.825% | RAM network inhibition [7] 1.89%

O=C1CCCCCN1Cc1nnc(SCc2nc3ccccc3s2)n1-c1ccccn1
inactive: growth inhibition [1] -3.83% | growth inhibition [2] 19.8% | viability increase [3] -3.45% | viability [4] 91.7% | viability [5] 95% | inhibition [6] 1.07% | RAM network inhibition [7] 2.7%

COc1ccc(-c2nc3cnccn3c2Nc2ccc3c(c2)OCO3)cc1
inactive: growth inhibition [1] -10.7% | growth inhibition [2] 3.96% | viability increase [3] -6.6% | viability [4] 70.9% | viability [5] 62.8% | inhibition [6] -0.105% | RAM network inhibition [7] 0.16%

CCOC(=O)c1cnc2nc[nH]n2c1=O
inactive: growth inhibition [1] 1.53% | growth inhibition [2] 11.7% | viability increase [3] 2.64% | viability [4] 104% | viability [5] 103% | inhibition [6] 0.33% | RAM network inhibition [7] -0.24%

c1ccc2c(c1)nc1n2CCN1CCNC1CCCCC1
inactive: growth inhibition [1] -11.4% | growth inhibition [2] -11.7% | viability increase [3] -1.96% | viability [4] 94.2% | viability [5] 98.6% | inhibition [6] 0.065% | RAM network inhibition [7] 1.2%

Nc1ccc(OCc2ccccc2)cc1
inactive: growth inhibition [1] -14.4% | growth inhibition [2] -9.93% | viability increase [3] -4.17% | viability [4] 98.7% | viability [5] 89.4% | inhibition [6] 1.9% | RAM network inhibition [7] 5.27%

Cc1cccc(C(=O)N2CCN(Cc3ccc4c(c3)OCO4)CC2)c1
inactive: growth inhibition [1] -10.7% | growth inhibition [2] -4.2% | viability increase [3] -1.3% | viability [4] 111% | viability [5] 95.7% | inhibition [6] -0.065% | RAM network inhibition [7] 4.6%

COc1ccc(C)cc1NC(=O)CN(c1ccc(F)cc1)S(C)(=O)=O
inactive: growth inhibition [1] -20.5% | growth inhibition [2] -18.5% | viability increase [3] -1.76% | viability [4] 92.4% | viability [5] 103% | inhibition [6] 1.31% | RAM network inhibition [7] 4.09%

COC(=O)c1c(NC(=O)CSc2nnnn2-c2ccccc2)sc2c1CCC(C)C2 (configuration not stated)
inactive: growth inhibition [1] -21.3% | growth inhibition [2] -21.2% | viability increase [3] -1.07% | viability [4] 84.4% | viability [5] 78.3% | inhibition [6] 2.46% | RAM network inhibition [7] 10.1%

COc1cc2c(cc1OC)C(C(=O)Nc1ccc3c(c1)OCCO3)C(c1cccnc1)N(C)C2=O (configuration not stated)
inactive: growth inhibition [1] -4.64% | growth inhibition [2] -22.9% | viability increase [3] -6.9% | viability [4] 85.6% | viability [5] 87.9% | inhibition [6] 1.38% | RAM network inhibition [7] -0.57%

CC(=O)c1ccc2c3c(ccc(O)c13)CC2
inactive: growth inhibition [1] -1.21% | growth inhibition [2] 7.16% | viability increase [3] -4.04% | viability [4] 97.2% | viability [5] 88% | inhibition [6] 1.52% | RAM network inhibition [7] 5.46%

O=C1c2oc3ccccc3c(=O)c2C(c2cccc(O)c2)N1CCCN1CCOCC1 (configuration not stated)
inactive: growth inhibition [1] -8.79% | growth inhibition [2] -7.73% | viability increase [3] -0.83% | viability [4] 102% | viability [5] 102% | inhibition [6] 0.37% | RAM network inhibition [7] 2.79%

Cc1cc(N2CCC(N(C)C3CCCC3)CC2)nc2cc(O)ccc12
inactive: growth inhibition [1] -8.33% | growth inhibition [2] -9.98% | viability increase [3] -7.96% | viability [4] 53.9% | viability [5] 53.7% | inhibition [6] 2.4% | RAM network inhibition [7] 2.21%

CCCCCCc1c(O)nc(SCC(=O)O)[nH]c1=O
inactive: growth inhibition [1] 5.63% | growth inhibition [2] 13.4% | viability increase [3] 0.25% | viability [4] 108% | viability [5] 101% | inhibition [6] 2.51% | RAM network inhibition [7] -0.58%

COc1ccccc1NC(=O)CSc1nnc(-c2ccccc2)o1
inactive: growth inhibition [1] -16% | growth inhibition [2] -11% | viability increase [3] -0.16% | viability [4] 77.6% | viability [5] 71.1% | inhibition [6] 2.4% | RAM network inhibition [7] 1.53%

O=C(CSc1nnc(Cc2cc(=O)[nH]c(=O)[nH]2)n1-c1ccc(F)cc1)N1CCCCC1
inactive: growth inhibition [1] -4.41% | growth inhibition [2] 1.35% | viability increase [3] -0.28% | viability [4] 104% | viability [5] 105% | inhibition [6] 0.87% | RAM network inhibition [7] 2.55%

O=C(Nc1ccccc1)c1ccccc1O
inactive: growth inhibition [1] 1.28% | growth inhibition [2] 13.7% | viability increase [3] -1.14% | viability [4] 92.2% | viability [5] 83.2% | inhibition [6] -0.42% | RAM network inhibition [7] -1.46%

C=CCn1c(SCCN2CCCCC2)nc2c1c(=O)[nH]c(=O)n2C
inactive: growth inhibition [1] -3.65% | growth inhibition [2] 6.96% | viability increase [3] -1.07% | viability [4] 109% | viability [5] 99.8% | inhibition [6] 1.17% | RAM network inhibition [7] 1.65%

O=C(c1ccccn1)N(CC1CCCO1)C1(C(=O)NC2CCCCC2)CCCCC1 (configuration not stated)
inactive: growth inhibition [1] -4.99% | growth inhibition [2] -10.3% | viability increase [3] -0.31% | viability [4] 85.5% | viability [5] 92.3% | inhibition [6] 1.69% | RAM network inhibition [7] -0.32%

COC(=O)C1=C(C)NC(=O)NC1c1cn(-c2ccccc2)nc1-c1cccs1 (configuration not stated)
inactive: growth inhibition [1] 1.5% | growth inhibition [2] 7.83% | viability increase [3] -1.94% | viability [4] 85.6% | viability [5] 82.4% | inhibition [6] 2.37% | RAM network inhibition [7] 5.72%

O=C(c1ccncc1)N1CCN(C(=O)c2cccc3ccccc23)CC1
inactive: growth inhibition [1] -14.8% | growth inhibition [2] -7.07% | viability increase [3] -2.73% | viability [4] 101% | viability [5] 93.9% | inhibition [6] 2.16% | RAM network inhibition [7] 2.45%

CCOc1ccccc1NC(=O)CSc1nc2c(c(=O)n1C)SC(C)C2 (configuration not stated)
inactive: growth inhibition [1] -8.29% | growth inhibition [2] -4.14% | viability increase [3] -2.89% | viability [4] 92.3% | viability [5] 89.1% | inhibition [6] 2% | RAM network inhibition [7] 4.44%

COc1ccc(-c2nn(-c3ccccc3)cc2C(=O)O)cc1
inactive: growth inhibition [1] -8.52% | growth inhibition [2] 1.15% | viability increase [3] -3.69% | viability [4] 105% | viability [5] 97% | inhibition [6] 3.71% | RAM network inhibition [7] 11.1%

COC(=O)COC(=O)CC(CC(N)=O)c1ccccc1 (configuration not stated)
inactive: growth inhibition [1] -8.58% | growth inhibition [2] -0.775% | viability increase [3] -0.29% | viability [4] 95% | viability [5] 102% | inhibition [6] 2.13% | RAM network inhibition [7] 3.07%

Cc1ccc(NC(=O)CCNS(=O)(=O)c2cccc3nonc23)cc1
inactive: growth inhibition [1] -4.17% | growth inhibition [2] -8.23% | viability increase [3] -1.47% | viability [4] 105% | viability [5] 95.5% | inhibition [6] 0.755% | RAM network inhibition [7] 4.98%

O=C(Nc1cnc2ccccc2c1)c1cccnc1
inactive: growth inhibition [1] 4.78% | growth inhibition [2] 0.625% | viability increase [3] -7.98% | viability [4] 103% | viability [5] 103% | inhibition [6] 1.74% | RAM network inhibition [7] -0.15%

CCSC1=C(C#N)C(c2ccc(C)s2)CC(=O)N1 (configuration not stated)
inactive: growth inhibition [1] -16.1% | growth inhibition [2] -6.45% | viability increase [3] -0.29% | viability [4] 95.8% | viability [5] 94.1% | inhibition [6] 0.425% | RAM network inhibition [7] 0.57%
